What was measured:
[1] = target: T1, Adrenergic receptor alpha-2 (Rattus norvegicus, UniProt P22086+P19328+P22909); test: Displacement of [3H]rauwolscine from Alpha-2 adrenergic receptor of rat brain membranes; assay type: cell membranes, Membrane
T1 sequence (P22086 whole entry): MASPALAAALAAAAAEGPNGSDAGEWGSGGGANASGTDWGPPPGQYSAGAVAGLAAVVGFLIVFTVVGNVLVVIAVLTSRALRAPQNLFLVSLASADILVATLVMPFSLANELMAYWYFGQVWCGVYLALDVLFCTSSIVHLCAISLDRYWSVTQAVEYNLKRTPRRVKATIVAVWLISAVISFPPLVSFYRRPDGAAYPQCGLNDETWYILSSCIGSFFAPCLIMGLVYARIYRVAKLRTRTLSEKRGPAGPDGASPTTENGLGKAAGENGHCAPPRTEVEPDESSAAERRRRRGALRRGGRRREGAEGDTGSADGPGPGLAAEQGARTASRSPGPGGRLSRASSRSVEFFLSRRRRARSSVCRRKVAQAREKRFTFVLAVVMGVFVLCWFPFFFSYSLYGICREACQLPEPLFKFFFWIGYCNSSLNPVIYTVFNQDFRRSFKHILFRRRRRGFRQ
T1 sequence (P19328 whole entry): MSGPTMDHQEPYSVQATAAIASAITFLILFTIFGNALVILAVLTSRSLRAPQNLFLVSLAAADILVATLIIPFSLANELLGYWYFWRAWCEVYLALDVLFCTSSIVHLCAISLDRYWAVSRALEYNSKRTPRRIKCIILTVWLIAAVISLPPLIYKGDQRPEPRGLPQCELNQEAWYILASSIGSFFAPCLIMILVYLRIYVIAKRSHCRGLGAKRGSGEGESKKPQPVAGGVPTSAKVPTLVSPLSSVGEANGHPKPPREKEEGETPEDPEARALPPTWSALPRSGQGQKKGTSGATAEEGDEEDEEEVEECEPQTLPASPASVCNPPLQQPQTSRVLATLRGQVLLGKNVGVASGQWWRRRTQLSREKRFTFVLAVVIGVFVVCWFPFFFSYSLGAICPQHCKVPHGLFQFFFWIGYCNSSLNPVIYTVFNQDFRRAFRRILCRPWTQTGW
T1 sequence (P22909 whole entry): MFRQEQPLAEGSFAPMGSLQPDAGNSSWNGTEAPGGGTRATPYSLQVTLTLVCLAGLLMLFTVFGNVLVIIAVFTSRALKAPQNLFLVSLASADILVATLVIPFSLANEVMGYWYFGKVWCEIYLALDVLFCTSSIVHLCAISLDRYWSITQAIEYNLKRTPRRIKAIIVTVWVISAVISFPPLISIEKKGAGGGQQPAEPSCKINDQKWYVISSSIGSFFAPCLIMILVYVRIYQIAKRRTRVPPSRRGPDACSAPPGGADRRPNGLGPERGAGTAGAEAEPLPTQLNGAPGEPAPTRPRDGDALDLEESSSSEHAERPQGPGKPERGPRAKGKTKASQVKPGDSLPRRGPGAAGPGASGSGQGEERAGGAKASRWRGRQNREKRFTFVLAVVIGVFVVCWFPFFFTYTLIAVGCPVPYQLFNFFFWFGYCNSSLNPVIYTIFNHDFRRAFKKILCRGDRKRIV
How it was run: (§1)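 Rat brain membrane fractions incubated with 0.2 nM [3H]rauwolscine for α2 sites. Nonspecific binding defined with 10 μM phentolamine. IC50 (analog concentration reducing specific binding by 50%) converted to Ki by Ki = IC50(1 + [L]/Kd), where [L] is the radioligand concentration and Kd its equilibrium dissociation constant.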

[2] = target: Adrenergic receptor alpha (Rattus norvegicus) (UniProt P15823+P23944+P43140+P22086+P19328+P22909); test: Relative affinity for Alpha 2 over Alpha 1 adrenergic receptors; assay type: protein assay
[3] = target: T2, Adrenergic receptor alpha-1 (Rattus norvegicus, UniProt P15823+P23944+P43140); test: Displacement of [3H]-prazosin from Alpha-1 adrenergic receptor of rat brain membranes; assay type: cell membranes, Membrane
T2 sequence (P15823 whole entry): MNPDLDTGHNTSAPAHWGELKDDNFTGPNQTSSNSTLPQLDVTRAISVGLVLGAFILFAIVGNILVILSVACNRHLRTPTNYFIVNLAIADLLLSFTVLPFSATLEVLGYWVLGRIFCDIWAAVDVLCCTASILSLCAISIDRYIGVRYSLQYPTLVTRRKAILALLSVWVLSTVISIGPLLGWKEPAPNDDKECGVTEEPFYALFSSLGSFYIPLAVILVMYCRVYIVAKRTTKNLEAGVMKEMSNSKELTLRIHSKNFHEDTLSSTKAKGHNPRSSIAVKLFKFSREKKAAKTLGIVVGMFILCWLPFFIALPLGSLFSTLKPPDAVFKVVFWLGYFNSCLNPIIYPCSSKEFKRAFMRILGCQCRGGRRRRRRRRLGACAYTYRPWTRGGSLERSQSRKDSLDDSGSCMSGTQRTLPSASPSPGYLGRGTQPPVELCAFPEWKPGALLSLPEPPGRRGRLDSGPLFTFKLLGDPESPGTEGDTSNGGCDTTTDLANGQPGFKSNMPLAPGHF
T2 sequence (P23944 whole entry): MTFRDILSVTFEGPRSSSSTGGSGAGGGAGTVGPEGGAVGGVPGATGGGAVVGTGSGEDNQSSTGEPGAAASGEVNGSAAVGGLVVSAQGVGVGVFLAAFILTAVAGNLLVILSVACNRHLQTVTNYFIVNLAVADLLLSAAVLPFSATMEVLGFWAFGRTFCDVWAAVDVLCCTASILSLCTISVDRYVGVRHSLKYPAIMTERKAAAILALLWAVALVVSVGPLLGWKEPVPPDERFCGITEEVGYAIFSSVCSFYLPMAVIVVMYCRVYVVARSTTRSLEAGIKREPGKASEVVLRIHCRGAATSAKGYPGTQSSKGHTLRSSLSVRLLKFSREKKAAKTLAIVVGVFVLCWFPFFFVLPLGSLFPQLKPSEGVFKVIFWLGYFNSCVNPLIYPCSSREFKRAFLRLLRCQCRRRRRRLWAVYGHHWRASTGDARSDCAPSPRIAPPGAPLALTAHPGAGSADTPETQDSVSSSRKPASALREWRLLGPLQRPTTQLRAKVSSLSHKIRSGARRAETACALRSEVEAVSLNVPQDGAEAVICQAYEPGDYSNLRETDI
T2 sequence (P43140 whole entry): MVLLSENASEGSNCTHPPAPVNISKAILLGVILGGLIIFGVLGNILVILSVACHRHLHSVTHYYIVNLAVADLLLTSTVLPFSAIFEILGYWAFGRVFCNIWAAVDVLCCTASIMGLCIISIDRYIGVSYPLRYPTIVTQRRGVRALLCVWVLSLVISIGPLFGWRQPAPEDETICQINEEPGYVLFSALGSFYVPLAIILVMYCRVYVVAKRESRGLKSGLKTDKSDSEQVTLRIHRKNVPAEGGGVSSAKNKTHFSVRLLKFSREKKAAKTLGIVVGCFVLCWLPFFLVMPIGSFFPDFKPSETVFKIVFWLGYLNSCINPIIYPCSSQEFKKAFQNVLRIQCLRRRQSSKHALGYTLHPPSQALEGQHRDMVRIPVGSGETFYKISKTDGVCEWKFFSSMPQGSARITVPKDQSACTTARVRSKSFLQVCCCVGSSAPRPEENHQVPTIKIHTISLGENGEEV
How it was run: as §1, with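 “0.1” for “0.2”, “[3H]prazosin” for “[3H]rauwolscine”, “α1” for “α2”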

Compound | Ki [1] [nM] | Selectivity [2] | Ki [3] [nM]
COc1cccc2c1CCC=C2c1c[nH]cn1 | 1420 | 2.1 | 2970
COc1ccc2c(c1)C(c1c[nH]cn1)CCC2 (stereo not given) | 201 | 8.81 | 1770
COc1ccc2c(c1)CCC=C2c1c[nH]cn1 | 580 | 2.81 | 1630
Cc1cccc2c1CCC=C2c1c[nH]cn1 | 31 | 32 | 992
COc1ccc2c(c1)C(c1c[nH]cn1)=CCC2 | 1570 | 9.03 | 14200
Oc1cccc2c1CCCC2c1c[nH]cn1 (stereo not given) | 63 | 2.01 | 126
Cc1cc(C)c2c(c1)C(c1c[nH]cn1)CCC2 (stereo not given) | 103 | 1.27 | 131
Cc1cccc2c1CCCC2c1c[nH]cn1 (stereo not given) | 95 | 2.01 | 191
C1=C(c2c[nH]cn2)c2cccc(OCc3ccccc3)c2CC1 | 2670 | 3.09 | 8250
Cc1cc(C)c2c(c1)C(c1c[nH]cn1)=CCC2 | 232 | 12.8 | 2960
Cc1cccc(C(C)c2c[nH]cn2)c1C (stereo not given) | – | 44.4 | –
Cc1cccc2c1CCC2c1c[nH]cn1 (stereo not given) | 8.8 | 8.29 | 73
COc1cccc2c1CCCC2c1c[nH]cn1 (stereo not given) | 98 | 2.48 | 243
COc1ccc2c(c1)CCCC2c1c[nH]cn1 (stereo not given) | 169 | 1.17 | 198
